MITF act: activators of MITF-driven TRPM1 promoter reporter, primary screen, cell-based, SK-MEL-5, luciferase, single point; SK-MEL-5 TRPM1-promoter luciferase, 24 h; % of positive control, neutral wells = 0; AID 588334, 2011; activation, % at 12.5 µM; 300,000 compounds, 0.75% hits;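 active means mean activation of at least 80% with every replicate also reaching 80%; inconclusive means mean reaches 80% but some replicate falls short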;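 further: 0% = neutral control wells and 100% = parthenolide positive control wells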
NSD2 HMT inh: NSD2 histone methyltransferase inhibitors, primary screen, biochemical, AlphaScreen, single concentration, set 2; 310,000 compounds, 0.54% hits; Histone-lysine N-methyltransferase NSD2 (Homo sapiens), O96028; inhibition, % at 12.5 µM; NSD2 peptide methylation, 120 min; in the data active means inhibition above about 50%
Target sequence (O96028 whole entry, looked up): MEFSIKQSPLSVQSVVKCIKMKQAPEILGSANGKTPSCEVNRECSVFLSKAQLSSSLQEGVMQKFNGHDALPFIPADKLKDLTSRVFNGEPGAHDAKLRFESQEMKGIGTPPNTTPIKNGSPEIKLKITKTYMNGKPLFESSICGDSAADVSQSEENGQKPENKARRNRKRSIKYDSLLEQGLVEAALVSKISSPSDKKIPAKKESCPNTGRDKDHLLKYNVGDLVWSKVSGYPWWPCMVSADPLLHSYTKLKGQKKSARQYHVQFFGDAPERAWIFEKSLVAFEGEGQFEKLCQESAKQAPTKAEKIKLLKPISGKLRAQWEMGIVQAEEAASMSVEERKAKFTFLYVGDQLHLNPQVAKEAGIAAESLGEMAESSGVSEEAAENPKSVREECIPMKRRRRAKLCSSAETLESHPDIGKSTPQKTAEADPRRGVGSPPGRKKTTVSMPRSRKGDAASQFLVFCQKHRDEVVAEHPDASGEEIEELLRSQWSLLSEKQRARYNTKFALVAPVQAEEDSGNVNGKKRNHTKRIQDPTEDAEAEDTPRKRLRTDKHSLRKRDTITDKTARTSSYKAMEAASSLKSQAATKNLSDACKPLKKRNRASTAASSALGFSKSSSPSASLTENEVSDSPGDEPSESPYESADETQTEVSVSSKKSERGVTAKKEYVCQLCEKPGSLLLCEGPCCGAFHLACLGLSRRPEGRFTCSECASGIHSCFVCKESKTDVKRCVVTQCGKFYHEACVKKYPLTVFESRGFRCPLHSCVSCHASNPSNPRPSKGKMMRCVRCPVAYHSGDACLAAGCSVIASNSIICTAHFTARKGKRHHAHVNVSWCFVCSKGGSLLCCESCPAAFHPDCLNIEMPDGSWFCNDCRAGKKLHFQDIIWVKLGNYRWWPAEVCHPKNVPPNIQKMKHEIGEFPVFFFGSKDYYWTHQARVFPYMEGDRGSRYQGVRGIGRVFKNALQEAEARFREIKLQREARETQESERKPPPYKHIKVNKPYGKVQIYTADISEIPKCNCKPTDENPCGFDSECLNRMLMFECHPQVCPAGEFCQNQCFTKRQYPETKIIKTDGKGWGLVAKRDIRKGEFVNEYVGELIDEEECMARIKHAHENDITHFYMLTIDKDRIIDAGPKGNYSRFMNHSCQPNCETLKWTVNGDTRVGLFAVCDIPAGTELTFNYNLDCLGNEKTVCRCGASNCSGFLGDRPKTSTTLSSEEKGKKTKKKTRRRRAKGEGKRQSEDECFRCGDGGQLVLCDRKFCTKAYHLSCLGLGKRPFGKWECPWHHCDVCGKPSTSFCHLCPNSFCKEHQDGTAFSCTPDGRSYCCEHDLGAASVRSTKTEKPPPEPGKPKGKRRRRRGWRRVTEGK
Casp6 inh: human caspase-6 inhibitors, primary screen, biochemical, VEID-R110 fluorescence, single point, set 2; P55212; purified caspase-6, Z-VEID-R110 cleavage fluorescence; inhibition, % at 12.5 µM; 350,000 compounds, 0.53% hits;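 active means mean inhibition across replicates at least about 35%, with every replicate also reaching that limit, limit read from the data; inconclusive means only one of the two criteria met; inactive means neither criterion met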;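 further: 0% = median of neutral control wells and 100% = no fluorescence left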
Xi reactivation: activators of inactive X chromosome reactivation, primary screen, imaging, XiGFP fibroblasts, GFP high-content imaging, set 2 | AID 743238, 2013 | XiGFP mouse fibroblasts, % GFP-positive cells imaging, 3 d; cells co-treated with 5-aza-dC sensitizer; scaled so ellipticine positive control = 100% | 360,000 compounds, 0.055% hits | activation, % at 7.58 µM;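 active means mean normalized replicate activation at least 10% and every replicate at or above 10%; inconclusive means only one of the two criteria met; inactive means mean below 10% and not all replicates reach 10%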;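 further: 0% = median of on-plate neutral control wells and 100% = ellipticine 6 µM median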
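System: 68-5-11 XiGFP fibroblast line; Timing: 3 days compound exposure; Compound dosing: one concentration, pinned; Benchmarks: positive control ellipticine, 6 µM final; Buffer or medium: DMEM containing 5-aza-dC.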
Wnt act: Wnt/beta-catenin pathway activators, primary screen, cell-based, plate reader, single point; AID 743398, 2014; Wnt/beta-catenin reporter cell assay, activator; 300,000 compounds, 1.2% hits; activation, % at 9.35 µM; in the data active means activation above about 30%, passing the limit was not always enough; inconclusive means no clear call, values can overlap the other calls;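 further: 0% = neutral control wells and 100% = positive control wells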
esBAF inh: Bmi1 luciferase reporter increase in mESCs, primary screen, esBAF inhibitor project, mouse ES cells, Bmi1 luciferase knock-in, single point; reporter increase, % at 12.5 µM; 350,000 compounds, 2% hits; 24 h; 100% = twice the neutral-well signal; AID 602393, 2012; in the data active means activation above about 40%; inconclusive means no clear call, values can overlap the other calls;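 further: 0% = median of the plate's neutral control wells and 100% = double that signal; a rise in the Bmi1 reporter signal indicates esBAF inhibition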
Ring1 derepress: Ring1 mRNA increase in mouse ESCs, confirmation, esBAF inhibitor project, cell-based, mouse ESC, RT-qPCR, cherry-pick | shares compounds with esBAF inh | mouse ESC E14, Ring1 mRNA RT-qPCR fold change | fold change at 33 µM | 550 tested, under 10 active | AID 743176, 2013;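 active means Ring1 gene expression raised more than 2-fold over untreated cells in both replicates at either tested dose; inconclusive means only one replicate above 2-fold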;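 further: Ring1 transcript normalised to actin housekeeping signal by TaqMan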
esBAF Fgf4 qPCR: Fgf4 mRNA decrease in mouse ESCs, confirmation, esBAF inhibitor project, cell-based, mouse ESC, RT-qPCR, cherry-pick; shares compounds with esBAF inh; mouse ESC E14, Fgf4 mRNA qPCR fold change; active compounds read low; Fgf4 expression fold change at 33 µM; 550 compounds, 4% hits;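 active means Fgf4 expression under 0.8 fold of control in both repeat measurements at one or both tested doses; inconclusive means under 0.8 fold in just a single repeat measurement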;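 further: Fgf4 transcript normalised to actin in duplex TaqMan qPCR; cells exposed to compound for 24 h before lysis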
Bmi1 derepress: esBAF inhibition via Bmi1 de-repression, confirmation, cell-based, RT-qPCR, mouse ESC, single point, cherry-pick; shares compounds with esBAF inh; mouse ESE14 ES cells, Bmi1 mRNA qPCR fold; active compounds read high; fold change at 33 µM; 550 tested, under 10 active; AID 743180, 2013;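 active means Bmi1 expression fold change above 6 at either tested concentration, seen in replicate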;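 further: higher fold means more Bmi1 de-repression and stronger esBAF inhibition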
A549 cytotox: A549 cell cytotoxicity, cytotoxicity control, plate reader, single point, cherry-pick; shares compounds with esBAF inh; cell viability change % (negative = cytotoxic), % at 25 µM, hits read low; 550 tested, under 10 active; AID 743188, 2013; call rule not given here
HepG2 tox SP: HepG2 cell cytotoxicity, cytotoxicity control, plate reader, single point, cherry-pick. shares compounds with esBAF inh. active compounds read low. activity change, negative = inhibition, % at 25 µM. 550 compounds, 4% hits. AID 743189, 2013; in the data active means activity change below about -50%
HEK293 tox SP: HEK293 cell cytotoxicity, cytotoxicity control, plate reader, single point, cherry-pick. shares compounds with esBAF inh. activity change, negative = inhibition, % at 25 µM, hits read low. 550 compounds, 3% hits. AID 743190, 2013; in the data active means activity change below about -38%, passing the limit was not always enough
Starred values were filed as active, the others as inactive; ? = inconclusive; / = no result given. The list is not random: actives were taken first. Their share in the collection is about 3%.

SMILES	MITF act	NSD2 HMT inh	Casp6 inh	Xi reactivation	Wnt act	esBAF inh	Ring1 derepress	esBAF Fgf4 qPCR	Bmi1 derepress	A549 cytotox	HepG2 tox SP	HEK293 tox SP
Cn1c(C(=O)N/N=C/c2ccccc2)cc2ccccc21	/	0.6	2.0	0.2	-4.1	63.8*	1.29	0.858	1.62	1.0	-28.0	0.8
COc1ccc2c(c1OC)C(=O)OC2Nc1nc(-c2cc3cc(Br)ccc3oc2=O)cs1 (configuration not stated)	144.3*	/	-0.7	-0.2	50.9*	64.9*	0.985	1.01	1.48	-16.5	-34.7	-17.6
COc1ccc(NC(=O)c2csc3c2CCCC3)cc1	57.5	2.3	2.2	/	24.3	68.9*	0.942	0.974	1.46	-7.9	-50.6*	-21.3
Cc1cc(Cl)c2oc(C(=O)NCCN3CCCCC3CO)c(C)c2c1 (configuration not stated)	31.9	2.0	-0.3	0.0	3.4	14.1	/	/	/	/	/	/
Cc1noc(C)c1NC(=O)N[C@@H]1C=C[C@H](CC(=O)NCc2ccc(Cl)c(Cl)c2)O[C@H]1CO	/	/	3.4	0.1	/	0.9	/	/	/	/	/	/
CO[C@H]1CN(C)C(=O)c2cc(NC(=O)Nc3cc(Cl)cc(Cl)c3)ccc2OC[C@@H](C)NC[C@H]1C	/	/	/	0.0	/	-6.7	/	/	/	/	/	/
Fc1ccc2cc(-c3ccsc3)ncc2c1	72.6	/	1.6	0.0	36.3*	59.9*	1.3	0.816	1.61	2.0	-2.4	-6.0
COc1ccc(-c2cc(C(=O)Nc3ccc(NC(C)=O)cc3)[nH]n2)c(C)c1	/	9.6	-2.1	-0.1	-1.8	60.6*	1.16	1.02	1.52	-11.7	0.7	-10.6
Cc1ccc2c(CN(C)Cc3ccccc3)cc(=O)oc2c1	/	/	7.0	-0.1	12.9	88.3*	1.14	0.951	1.47	-12.2	-6.5	-22.4
Cc1cc(N2CCOCC2)nc2ccc(NC(=O)CCC(=O)N3CCN(c4ccccc4F)CC3)cc12	119.6*	-7.1	0.7	0.2	13.1	74.1*	0.86	1.06	1.01	7.2	7.4	5.1
CC(=O)Nc1ccc2nc(C)n(Cc3ccc(Cl)cc3)c(=O)c2c1	/	-0.2	/	/	/	54.9*	1.58	0.809	1.3	-6.2	-12.5	-17.3
COc1cccc(OCc2cc(C(=O)N(C)C3CCCCC3)no2)c1	/	-3.3	0.3	0.0	-2.8	79.9*	1.12	0.943	1.57	-10.6	16.5	-21.6
CCOC(=O)C(=O)/C(C#N)=C/Nc1ccccc1	-4.2	0.7	/	/	-5.7	-2.4	/	/	/	/	/	/
C[C@H]1CN([C@@H](C)CO)C(=O)c2c(c3ccccc3n2C)-c2ccccc2CO[C@@H]1CN(C)Cc1ccc(Oc2ccccc2)cc1	/	/	0.7	-0.8	/	/	/	/	/	/	/	/
CCOC(=O)N/N=C\C=C\c1ccco1	-0.8	7.3	18.5	0.0	0.8	/	/	/	/	/	/	/
O=C(Cc1cccnc1)N1CC[C@@H]2[C@@H](CO)Nc3ccc(C#Cc4ccccc4F)cc3[C@@H]21	/	/	-0.3	0.1	/	/	/	/	/	/	/	/
CC(=O)Nc1ccc2c(c1)CC(=O)N(C)C[C@H](C)[C@H](CN(C)C)O2	/	/	/	0.2	/	/	/	/	/	/	/	/
COc1cc(CNc2ccc(N3CCN(C(C)=O)CC3)cc2)ccc1OCc1ccc(F)cc1	-31.2	1.5	0.6	0.0	15.9	57.9*	2.17*	1.31	2.26	-4.7	-23.5	-29.4
c1ccc(CCc2nc(-c3cccnc3)no2)cc1	71.2	1.7	/	/	/	59.2*	1.14	0.903	1.58	-15.1	-24.7	-18.9
COc1ccc(S(=O)(=O)N2CCCCN3[C@@H](CO)[C@H](c4ccc(C5=CCCC5)cc4)[C@@H]3C2)cc1	/	/	0.8	0.1	/	-4.5	/	/	/	/	/	/
CC(C)(C)Nc1nc(Cl)nc(Nc2ccccc2)n1	/	0.4	0.8	0.0	9.3	58.8*	1.27	?	1.64	-10.3	1.2	-14.0
C[C@@H]1CN([C@H](C)CO)C(=O)c2cc(NC(=O)c3ccncc3)ccc2O[C@H]1CN(C)Cc1ccc(C(=O)Nc2ccccc2N)cc1	/	/	-1.9	-1.2	/	/	/	/	/	/	/	/
CCS(=O)(=O)n1nc(-c2ccc(Cl)cc2)nc1SC	65.9	-2.7	/	/	/	56.9*	1.21	0.901	1.24	-15.0	21.5	-19.6
Cc1ccc(NC(=S)N2CCC(c3ccc(C)cc3)C2)cc1 (configuration not stated)	20.7	/	2.7	-0.3	18.8	-5.8	/	/	/	/	/	/
Cc1cc(C(F)(F)F)n(-c2nc(C(=O)Nc3cccnc3)cs2)n1	8.7	-1.9	-3.2	0.1	-0.6	2.6	/	/	/	/	/	/
SMILES	MITF act	NSD2 HMT inh	Casp6 inh	Xi reactivation	Wnt act	esBAF inh	Ring1 derepress	esBAF Fgf4 qPCR	Bmi1 derepress	A549 cytotox	HepG2 tox SP	HEK293 tox SP
COc1ccccc1OCCNC(=O)CNC(=O)c1ccc2c(c1)OCO2	-0.6	15.4	1.8	-0.1	0.2	-1.6	/	/	/	/	/	/
CCCNC(=O)N1CC2(CN(Cc3ccccn3)C2)c2c(n(C)c3cc(OC)ccc23)[C@H]1CO	/	/	/	0.3	/	/	/	/	/	/	/	/
CSc1ccccc1NC(=O)c1ccc(N2CCCC2=O)cc1	58.1	/	-1.2	0.3	24.0	73.3*	1.17	0.824	1.28	-2.8	-15.2	5.5
COc1ccc(Cl)c(-c2cc(C(=O)Nc3ccc(F)cc3)[nH]n2)c1	/	-3.3	-0.7	0.0	2.1	68.8*	1.35	0.847	1.51	10.5	11.9	10.5
O=C(c1ccncc1)N1CC(=O)N2[C@@H](CO)[C@H](c3ccc(-c4ccccc4F)cc3)[C@@H]2C1	/	/	/	0.0	/	/	/	/	/	/	/	/
Cc1cccc(NC(=O)C2C3CCCCC32)c1 (configuration not stated)	45.5	-4.6	-0.5	0.0	7.3	66.8*	0.949	0.873	1.63	-13.3	-3.9	-5.7
COc1ccc(NC(=O)NC[C@@H]2CC[C@@H](Cc3ccc(-c4ccccc4)cc3)O2)cc1	24.7	/	-3.1	-0.2	13.5	20.7	/	/	/	/	/	/
